Test results as given in ChEMBL document CHEMBL4732112, “Synthesis and in vitro evaluation of novel spiroketopyrazoles as acetyl-CoA carboxylase inhibitors and potential antitumor agents” (Eur J Med Chem, 2021).

Columns and labels:
HepG2 [1] = assay: Cell cycle arrest in human HepG2 cells assessed as reduction in cyclin D1 expression at 10 uM measured after 48 hrs by Western blot analysis relative to control; assay type: functional; set-up: scale not given: the % may be the effect or the level left
Outline: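 HepG2 cells treated for 48 h and lysed. Lysates cleared at 12000 rpm for 15 min and protein measured by BCA. Run on SDS-PAGE, transferred to PVDF, blocked in 5% BSA, primary antibody at 4 °C overnight, then DyLight 800 secondary. Infrared imaging and densitometry against β-actin. Mean ± SD, n=3.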

HepG2 [2] = assay: Induction of apoptosis in human HepG2 cells assessed as viable cells at 10 uM measured after 48 hrs by Annexin V-FITC/propidium iodide staining based flow cytometry (reference value: 95.6%); assay type: functional; settings: read-out: Activity
Outline: (§1)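 HepG2 cells incubated with the stated concentrations for 48 h, harvested, and stained with Annexin V-FITC and propidium iodide protected from light. Viable, early apoptotic, late apoptotic and necrotic fractions quantified by flow cytometry. Mean ± SD, n=3.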

Acetyl-CoA carboxylase 1 [3] = target: T1, Acetyl-CoA carboxylase 1 (Homo sapiens, UniProt Q13085); assay: Inhibition of recombinant human C-terminal His-tagged ACC1 (1 to 2383 residues) expressed in baculovirus infected Sf9 insect cells preincubated for 15 mins followed by substrate addition and measured after 60 mins by ADP-glo luminescence assay
Outline: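 Recombinant ACC1 in assay buffer preincubated with inhibitor in DMSO for 15 min at room temperature. Reaction started with substrate mixture and run 60 min at room temperature. Stopped with ADP-Glo reagent for 40 min, then detection reagent for 40 min to convert ADP to ATP, read by luminescence. Mean of two independent experiments.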

HepG2 [4] = assay: Induction of apoptosis in human HepG2 cells assessed as reduction in Bcl2 expression measured after 48 hrs by Western blot analysis; assay type: functional, cell-based; settings: dose 1-10 µM
Outline: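 Western blots for Bcl-2, Bax, cleaved caspase-3 and cleaved PARP in HepG2 cells after 48 h treatment (1, 5, 10 μM for PARP). Lysates cleared, protein quantified by BCA, run on SDS-PAGE to PVDF, blocked in 5% BSA, primary overnight at 4 °C, DyLight 800 secondary. Infrared scanning and densitometry normalized to β-actin. Mean ± SD, n=3.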

HepG2 [5] = assay: Antiproliferative activity against human HepG2 cells assessed as combination index at 0.0875 uM measured after 72 hrs in presence of 0.175 uM doxorubicin by MTT assay; assay type: functional
HepG2 [6] = assay: Cell cycle arrest in human HepG2 cells assessed as accumulation at G2/M phase at 1 uM measured after 48 hrs by propidium iodide staining based flow cytometry (reference value: 13.58%); assay type: functional
Acetyl-CoA carboxylase 1 [7] = target: T1, Acetyl-CoA carboxylase 1; assay: Inhibition of ACC1 in human HepG2 cells assessed as reduction in intracellular triglyceride level at 10 uM measured after 48 hrs by GPO-PAP method relative to control; assay type: cell-based
Outline: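 HepG2 cells plated and exposed to the compound at several concentrations for 48 h. Cells washed with PBS, lysed in 1% Triton X-100 and spun 12000 rpm, 4 °C, 15 min. Malonyl-CoA measured by ELISA kit and triglyceride by GPO-POP kit, each normalised to BCA protein. Reported relative to control, mean ± SD, n=3.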

HepG2 [8] = assay: Cell cycle arrest in human HepG2 cells assessed as accumulation at G2/M phase at 5 uM measured after 48 hrs by propidium iodide staining based flow cytometry (reference value: 13.58%); assay type: functional
HepG2 [9] = assay: Cell cycle arrest in human HepG2 cells assessed as accumulation at S phase at 10 uM measured after 48 hrs by propidium iodide staining based flow cytometry (reference value: 30.18%); assay type: functional
HepG2 [10] = assay: Antiproliferative activity against human HepG2 cells assessed as cell growth inhibition after 72 hrs by MTT assay; assay type: functional, cell-based; settings: HepG2, 72 h
Outline: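 HepG2, A549 or MDA-MB-231 cells grown in DMEM with 10% FBS and penicillin/streptomycin at 37 °C, 5% CO2. Seeded at 3×10^3 per well, left 24 h, then exposed to a range of concentrations for 72 h. MTT added for 4 h, formazan dissolved in DMSO, absorbance read at 550 nm. Mean ± SD, n=3.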

HepG2 [11] = assay: Induction of apoptosis in human HepG2 cells assessed as increase in early apoptotic cells measured after 48 hrs by Annexin V-FITC/propidium iodide staining based flow cytometry; assay type: functional, cell-based; settings: dose 1-10 µM; outline: as §1

## CC(C)(C)n1cc2c(n1)C(=O)CC1(CCN(C(=O)c3cc(-c4ccncc4)nc4ccccc34)CC1)O2
HepG2 [1]
  Activity: 43.92%
HepG2 [2]
  viability at 10 µM: 12.2%
Acetyl-CoA carboxylase 1 [3]
  IC50: 0.0113 µM
HepG2 [4]
  Activity: Dose-dependent effect
HepG2 [5]
  CI: 0.713
HepG2 [6]
  Activity: 10.86%
Acetyl-CoA carboxylase 1 [7]
  inhibition: 36.7%
HepG2 [8]
  Activity: 6.46%
HepG2 [9]
  Activity: 6.48%
HepG2 [10]
  IC50: 0.38 µM
HepG2 [11]
  Activity: Dose-dependent effect
